Data taken from paper PMC4739781 (Journal of materials chemistry. B, Materials for biology …, 2015).
Like-named read-outs stand apart in the source and are kept apart here. Blank lines part the entries; values can stand above or below the molecule they belong to.

How the values were obtained:
[1] = tested on: A549 human lung adenocarcinoma cells; experiment: A549 cell cytotoxicity in the dark and after irradiation; format: cell-based; conditions: for Phototoxicity Index, PI: ratio of the dark and light A549 EC50 values
Summary of the method: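 A549 cells kept in DMEM with 10% FBS and 1% pen-strep at 37 °C, 5% CO2, below 70% confluence. Seeded at 1,500 cells/well in opti-MEM with 1% serum supreme and 1% pen-strep, then held 6 hrs. Free or CNA-loaded complex was added (0–300 μM or 0–20 μM) in the dark for 18 h. Cells were then irradiated (410 W projector, λ>400 nm filter, 30 sec pulses with 30 sec gaps, 5 min total) or kept dark, and held 72 hrs. Resazurin 73.3 μM for 4 hrs; fluorescence ex 560/em 590 nm; triplicate. PI is dark EC50 over light EC50.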

[2] = Ru complex release from PEG-ASP CNAs by dialysis under sink conditions; format: physicochemical; conditions: for Release (%) in the primary phase: two-phase fit
Summary of the method: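 Triplicate dialysis under sink conditions. Loaded CNAs at 100 μg/mL complex in diH2O, either irradiated 3 hrs (200 W, λ>400 nm, 120 J/cm²) or kept dark, in 10,000 MWCO cassettes. Dialysed at 37 °C in the dark against 5 L PBS or 10 mM phosphate buffer without NaCl (pH 6.0 or 7.4). Free complex served as control. Cassette contents were sampled over 0–48 hrs and read by MLCT-peak absorbance. Data were fitted by one-phase exponential regression, or two-phase where that fit better.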

[3] = Ru complex photoactivation; format: physicochemical; conditions: after 30 min irradiation (200 W, λ>400 nm)
Summary of the method: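 Free or CNA-loaded complex in PBS, in a 1 cm quartz cuvette 18 in from a 200 W projector with λ>400 nm cutoff filter. UV/Vis absorbance change was recorded over irradiation time. Photoactivation t1/2 (time for half the spectral change) was obtained by non-linear exponential regression.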

pUC19 plasmid DNA = experiment: DNA agarose gel electrophoresis; format: biochemical
[4] = Ru complex loading in PEG-ASP CNAs by UV/Vis absorption at MLCT peak; format: physicochemical; conditions: maximum theoretical loading 25 wt %
Summary of the method: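 PEG-ASP(Na⁺) CNAs and Ru complex (theoretical maximum loading 25%) were dissolved in anhydrous DMSO and incubated overnight at room temperature, protected from light. Unbound complex was removed by dialysis (6,000–8,000 MWCO) against diH2O, changed twice daily for 3 days. The product was lyophilized. Loading was quantified by UV/Vis absorbance at each complex's MLCT peak.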

A549 cells = experiment: A549 cytotoxicity with exposure limited to 8 hrs, wash, then irradiation; format: cell-based, human; conditions: irradiation λ>400 nm, 72 hrs
Summary of the method: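 Free or CNA-entrapped complex was incubated with A549 cells for 8 hrs. Extracellular compound was washed off with fresh media. Cells were irradiated (λ>400 nm), incubated 72 hrs, and viability was read as in the standard assay: 73.3 μM resazurin for 4 hrs, fluorescence ex 560/em 590 nm.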

[5] = air-equilibrated D2O at room temperature; cited from earlier work
[6] = log P by shake flask method; format: physicochemical; conditions: Dark (protected from light)
Summary of the method: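 Shake flask method in triplicate, using n-octanol and diH2O mutually pre-saturated (4:1 mixtures, 24 hrs). Protected from light, complex at 200 μM (100 μM for the less water-soluble one) in diH2O was mixed 1:1 with n-octanol (1 mL total). Samples were shaken 10 min and centrifuged at 17,000 × g for 30 sec. Both phases were read by absorbance at the MLCT peak. Photoactivated samples were first irradiated 30 min (20 J/cm², λ>400 nm filter).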

[7] = read-out: EC50 Dark, A549, protected from light, 72 hrs
[8] = read-out: EC50 Light, A549, 5 min light irradiation (λ>400 nm), 72 hrs

SMILES: N.N.[Cl][Pt][Cl] [cisplatin, reference compound]
Phototoxicity Index, PI [1]: 1 | EC50 [1, 7]: 2.5 ± 0.6 µM | EC50 [1, 8]: 2.5 ± 0.6 µM

Release (%) from PEG-ASP CNAs ([2]; Dark, PBS (100 mM NaCl), pH 7.4, 37 °C): 37.0% | Release (%) from PEG-ASP CNAs (total) ([2]; Dark, phosphate buffer 0 mM NaCl, pH 6.0, 37 °C): 46.4% | Release (%) in the primary phase ([2]; Dark, phosphate buffer 0 mM NaCl, pH 6.0): 45.0% | Release (%) from PEG-ASP CNAs (total) ([2]; Dark, phosphate buffer 0 mM NaCl, pH 7.4, 37 °C): 51.9% | Release (%) in the primary phase ([2]; Dark, phosphate buffer 0 mM NaCl, pH 7.4): 45.2% | amount released from PEG-ASP CNAs after 18 hrs ([2]; after 18 hrs, dark): approximately 20% | photo-stability: change of UV/Vis absorbance spectrum [3]: did not change | EC50 (pUC19 plasmid DNA; read-out: DNA interaction EC50 (DNA precipitation), protected from light, 40 μg/mL pUC19, 10 mM PB pH 7.4): 31.3 to 62.5 µM | EC50 (pUC19 plasmid DNA; read-out: DNA interaction EC50 (single strand DNA breaks), after photoactivation (40 J/cm^2, λ>400 nm), 40 μg/mL pUC19): 15.6 to 31.3 µM | loading efficiency in PEG-ASP CNAs [4]: 88% | weight % of Ru complex in loaded PEG-ASP CNAs [4]: 22 wt % | log P [6]: 1.80 ± 0.02
SMILES: [Cl-].[Cl-].[Ru+2].c1ccc(-c2ccnc3c2ccc2c(-c4ccccc4)ccnc23)cc1.c1ccc(-c2ccnc3c2ccc2c(-c4ccccc4)ccnc23)cc1.c1ccc(-c2ccnc3c2ccc2c(-c4ccccc4)ccnc23)cc1 [compound 3, [Ru(dip)3]Cl2]
Phototoxicity Index, PI [1]: >6 | EC50 [1, 7]: 0.6 ± 1.1 µM | EC50 [1, 8]: 0.1 µM | potency when cells were washed after an 8 hr exposure time (A549 cells): remained potent | singlet oxygen generation ΦΔ [5]: 0.42

SMILES: Cc1cccc(-c2cccc(C)n2)n1 [dmbpy, 6,6′-dimethyl-2,2′-bipyridine]
EC50 ([1]; Homo sapiens, A549, read-out: EC50 (ejected ligand cytotoxicity)): 80 µM

Release (%) from PEG-ASP CNAs ([2]; Photoactivated, PBS (100 mM NaCl), pH 7.4, 37 °C): 77.7% | Release (%) from PEG-ASP CNAs ([2]; Photoactivated, phosphate buffer 0 mM NaCl, pH 7.4, 37 °C): 65.8%
SMILES: O.O.[Cl-].[Cl-].[Ru+2].c1ccc(-c2ccccn2)nc1.c1ccc(-c2ccccn2)nc1 [photoactivated 1, [Ru(bpy)2(H2O)2]Cl2]
